What all share (type): protein-complex assay
Test [1] has as its target T1, MexXY/OprM (Pseudomonas aeruginosa (strain ATCC 15692 / DSM 22644 / CIP 104116 / JCM14847 / LMG 12228 / 1C / PRS 101 / PAO1)) (UniProt Q51487+Q9ZNG9+Q9ZNG8). Kind of test: Inhibition of MexXY/OPRM in Pseudomonas aeruginosa C25 assessed as reduction in bacterial resistance to tobramycin by measuring tobramycin MIC at 80 ug/ml incubated for 24 to 48 hrs by broth microdilution method (reference value: 16 ug/ml).

The target of test [2] is T1, MexXY/OprM (Pseudomonas aeruginosa (strain ATCC 15692 / DSM 22644 / CIP 104116 / JCM14847 / LMG 12228 / 1C / PRS 101 / PAO1)). Description: Inhibition of MexXY/OPRM in Pseudomonas aeruginosa C31 assessed as reduction in bacterial resistance to tobramycin by measuring tobramycin MIC at 80 ug/ml incubated for 24 to 48 hrs by broth microdilution method (reference value: 8 ug/ml). On the technique in general: Dilution methods test growth across graded concentrations, often in twofold steps.

Test [3] shares this target. Kind of test: Inhibition of MexXY/OPRM in Pseudomonas aeruginosa C59 assessed as reduction in bacterial resistance to tobramycin by measuring tobramycin MIC at 80 ug/ml incubated for 24 to 48 hrs by broth microdilution method (reference value: 64 ug/ml).
Test [4] has the same target. Kind of test: Inhibition of MexXY/OPRM in Pseudomonas aeruginosa C61 assessed as reduction in bacterial resistance to tobramycin by measuring tobramycin MIC at 80 ug/ml incubated for 24 to 48 hrs by broth microdilution method (reference value: 64 ug/ml).
Test [5] shares this target. Description: Inhibition of MexXY/OPRM in Pseudomonas aeruginosa C84 assessed as reduction in bacterial resistance to tobramycin by measuring tobramycin MIC at 80 ug/ml incubated for 24 to 48 hrs by broth microdilution method (reference value: 0.5 ug/ml). In short, it runs like this: (§1)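 Broth microdilution per CLSI, with P. aeruginosa ATCC 27853 as reference strain, in 2-fold dilution series. Plates were incubated at 37°C and read for visible growth at 24 and 48 h. Berberine stock was in 50% DMSO/50% methanol, with final DMSO kept near 1%. Berberine was tested at 10–320 µg/ml, alone or at a fixed level with serial tobramycin.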

Test [6] shares this target. Kind of test: Inhibition of MexXY/OPRM in Pseudomonas aeruginosa C95 assessed as reduction in bacterial resistance to tobramycin by measuring tobramycin MIC at 80 ug/ml incubated for 24 to 48 hrs by broth microdilution method (reference value: 32 ug/ml). In a few lines: as §1
For test [7] the target is unchanged. Description: Inhibition of MexXY/OPRM in Pseudomonas aeruginosa C98 assessed as reduction in bacterial resistance to tobramycin by measuring tobramycin MIC at 80 ug/ml incubated for 24 to 48 hrs by broth microdilution method (reference value: 64 ug/ml). In a few lines:
as §1

The target is the same in test [8]. Kind of test: Inhibition of MexXY/OPRM in Pseudomonas aeruginosa C104 assessed as reduction in bacterial resistance to tobramycin by measuring tobramycin MIC at 80 ug/ml incubated for 24 to 48 hrs by broth microdilution method (reference value: 32 ug/ml).
Test [9] shares this target. Description: Inhibition of MexXY/OPRM in Pseudomonas aeruginosa AR61 assessed as reduction in bacterial resistance to tobramycin by measuring tobramycin MIC at 80 ug/ml incubated for 24 to 48 hrs by broth microdilution method (reference value: 0.125 ug/ml).
For test [10] the target is unchanged. Kind of test: Inhibition of MexXY/OPRM in Pseudomonas aeruginosa C95 assessed as reduction in bacterial resistance to tobramycin by measuring increase in tobramycin-mediated bactericidal activity at 80 ug/ml in presence of 0.5XMIC tobramycin measured after 4 hrs by Time-kill curve analysis.
For test [11] the target is unchanged. Description: Inhibition of MexXY/OPRM in Pseudomonas aeruginosa C95 assessed as reduction in bacterial resistance to tobramycin by measuring log reduction in colony forming unit at 80 ug/ml in presence of 1XMIC to 2XMIC tobramycin measured after 24 hrs by Time-kill curve analysis.
For test [12] the target is unchanged. Description: Inhibition of MexXY/OPRM in Pseudomonas aeruginosa PA14 assessed as bacterial growth up to 320 ug/ml incubated for 24 to 48 hrs by broth microdilution method. In short, it runs like this: as §1
The target is the same in test [13]. Kind of test: Inhibition of MexXY/OPRM in Pseudomonas aeruginosa K767 assessed as bacterial growth up to 320 ug/ml incubated for 24 to 48 hrs by broth microdilution method. In short, it runs like this:
as §1

Test [14] has the same target. Description: Inhibition of MexXY/OPRM in Pseudomonas aeruginosa C15 assessed as bacterial growth up to 320 ug/ml incubated for 24 to 48 hrs by broth microdilution method. In short, it runs like this:
(§2)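 Broth microdilution following CLSI guidelines, with P. aeruginosa ATCC 27853 as reference strain. Berberine was tested at 2-fold concentrations from 10 to 320 µg/ml, dissolved in 50% DMSO/50% methanol, with the top concentration set to keep final DMSO close to 1%. Plates were incubated at 37°C and read for visible growth at 24 and 48 h.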

The target is the same in test [15]. Description: Inhibition of MexXY/OPRM in Pseudomonas aeruginosa C30 assessed as bacterial growth up to 320 ug/ml incubated for 24 to 48 hrs by broth microdilution method. In short, it runs like this:
as §2

Test [16] has the same target. Kind of test: Inhibition of MexXY/OPRM in Pseudomonas aeruginosa C51 assessed as bacterial growth up to 320 ug/ml incubated for 24 to 48 hrs by broth microdilution method. In short, it runs like this:
as §2

Test [17] shares this target. Description: Inhibition of MexXY/OPRM in Pseudomonas aeruginosa C61 assessed as bacterial growth up to 320 ug/ml incubated for 24 to 48 hrs by broth microdilution method. In a few lines:
as §2

Test [18] shares this target. Kind of test: Inhibition of MexXY/OPRM in Pseudomonas aeruginosa AR61 assessed as bacterial growth up to 320 ug/ml incubated for 24 to 48 hrs by broth microdilution method. In a few lines:
as §2

The target is the same in test [19]. Description: Inhibition of MexXY/OPRM in Pseudomonas aeruginosa C6 assessed as reduction in bacterial resistance to tobramycin by measuring fold reduction in tobramycin MIC at 80 ug/ml incubated for 24 to 48 hrs by broth microdilution method.
Test [20] has the same target. Kind of test: Inhibition of MexXY/OPRM in Pseudomonas aeruginosa C25 assessed as reduction in bacterial resistance to tobramycin by measuring fold reduction in tobramycin MIC at 80 ug/ml incubated for 24 to 48 hrs by broth microdilution method.
Test [21] shares this target. Description: Inhibition of MexXY/OPRM in Pseudomonas aeruginosa C61 assessed as reduction in bacterial resistance to tobramycin by measuring fold reduction in tobramycin MIC at 80 ug/ml incubated for 24 to 48 hrs by broth microdilution method.
Test [22] has the same target. Kind of test: Inhibition of MexXY/OPRM in Pseudomonas aeruginosa C83 assessed as reduction in bacterial resistance to tobramycin by measuring fold reduction in tobramycin MIC at 80 ug/ml incubated for 24 to 48 hrs by broth microdilution method.
The target is the same in test [23]. Description: Inhibition of MexXY/OPRM in Pseudomonas aeruginosa C95 assessed as reduction in bacterial resistance to tobramycin by measuring fold reduction in tobramycin MIC at 80 ug/ml incubated for 24 to 48 hrs by broth microdilution method. In a few lines: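 Tobramycin MIC by CLSI broth microdilution at 37°C, read at 24 and 48 h, with and without a fixed berberine concentration selected from checkerboard assays. Berberine stock was in 50% DMSO/50% methanol, final DMSO about 1%. A 2-fold decrease in tobramycin MIC was scored as synergy.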

The source made the active and inactive calls. The calls are words filed in the database; no cut-off is given here.

For the compound `COc1ccc2cc3[n+](cc2c1OC)CCc1cc2c(cc1-3)OCO2` [BERBERINE], the MIC amounted to 1 µg/mL in [1]; 8 µg/mL in [2]; 32 µg/mL in test [3]; 16 µg/mL in test [4]; 0.125 µg/mL in [5]; 4 µg/mL in test [6]. Also, the results for the MIC in test [7], in test [8] and in test [9] were 32 µg/mL, 8 µg/mL and 0.125 µg/mL, respectively. The inhibition entry in [10] is “Active”. Also, in [11], the Activity was determined as 2 log10CFU. Moreover, the inhibition entry in [12], in [13], in test [14], in test [15], in [16] and in test [17] was “inactive” in each case. Also, the inhibition entry in test [18] is “inactive”. Moreover, the fold change (FC) is > 2 in [19]; 16 in [20]; > 2 in [21]; > 2 in [22]; > 2 in test [23].

These data come from ChEMBL document CHEMBL4334451, “Natural Alkaloid Berberine Activity against Pseudomonas aeruginosa MexXY-Mediated Aminoglycoside Resistance: In Silico and in Vitro Studies” (J Nat Prod, 2019).
